Measured values taken from ChEMBL document CHEMBL1135864, “Novel amide-based inhibitors of inosine 5'-monophosphate dehydrogenase” (Bioorg Med Chem Lett, 2002).

What was measured:
[1] = target: T1, Inosine-5'-monophosphate dehydrogenase 2 (Homo sapiens, UniProt P12268); test: Inhibitory activity of compound was evaluated against the Inosine-5'-monophosphate dehydrogenase 2
Summary of the method: (§1)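 Human type II IMPDH expressed in and purified from E. coli, used at 40 nM. Buffer was 0.1 M Tris, 0.1 M KCl, 3 mM EDTA pH 8.0 with 2 mM DTT and 400 µM IMP. Compounds were added from DMSO (final 2.5%), and the reaction was started with NAD (final 400 µM). After 2 h at 25 °C, NADH absorbance was read at 340 nm. IC50 was taken from a four-parameter logistic fit.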

[2] = test system: CCRF-CEM; test: Inhibition of human T-lymphoblast CEM cell (ATCC) proliferation; At this concentration no inhibition was observed; type: functional, cell-based
[3] = test system: CCRF-CEM; test: The human T-lymphoblast CEM cell (ATCC) proliferation inhibitory activity was determined; type: functional, cell-based
Summary of the method: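 CEM human T-lymphoblasts were grown in RPMI 1640 with 10% heat-inactivated FBS and penicillin/streptomycin, then seeded at 3000 cells/well with 0.5% DMSO. Compounds were tested in triplicate, top final concentration 10 uM, in 3-fold serial dilutions, for 72 h at 5% CO2. Viability was read by Alamar Blue (10% v/v, final 5 h), fluorescence ex/em 530/590 nm.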

[4] = target: Inosine-5'-monophosphate dehydrogenase 1 (Homo sapiens, UniProt P20839); test: Inhibitory activity of compound was evaluated against the Inosine-5'-monophosphate dehydrogenase 1
Sequence of Inosine-5'-monophosphate dehydrogenase 1 (P20839 whole entry): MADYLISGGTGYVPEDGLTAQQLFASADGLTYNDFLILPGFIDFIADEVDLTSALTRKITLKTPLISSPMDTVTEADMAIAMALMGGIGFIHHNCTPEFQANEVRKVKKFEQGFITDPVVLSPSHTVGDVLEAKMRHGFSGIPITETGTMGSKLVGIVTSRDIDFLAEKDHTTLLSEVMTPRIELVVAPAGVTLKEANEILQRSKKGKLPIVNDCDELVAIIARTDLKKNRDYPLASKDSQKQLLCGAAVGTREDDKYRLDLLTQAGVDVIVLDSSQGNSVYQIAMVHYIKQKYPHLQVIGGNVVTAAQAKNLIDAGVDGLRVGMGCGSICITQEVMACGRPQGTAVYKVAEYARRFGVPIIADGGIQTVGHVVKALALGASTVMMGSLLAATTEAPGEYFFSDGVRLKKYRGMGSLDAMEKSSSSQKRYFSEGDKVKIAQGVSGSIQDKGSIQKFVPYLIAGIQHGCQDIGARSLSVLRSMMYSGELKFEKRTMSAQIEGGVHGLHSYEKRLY

[5] = target: T1, Inosine-5'-monophosphate dehydrogenase 2; test: Inhibitory activity of compound was evaluated against the inosine monophosphate dehydrogenase -II (IMPDH-II) enzyme; summary of the method: as §1

| IC50 [1] [nM] | IC50 [2] [nM] | IC50 [3] [nM] | IC50 [4] [nM] | IC50 [5] [nM] | SMILES |
| --- | --- | --- | --- | --- | --- |
| 230 | > 1000 |  |  |  | COc1cc(NC(=O)/C=C/c2ccc(Cl)cc2)ccc1-c1cnco1 |
| 120 | > 1000 |  |  |  | COc1cc(NC(=O)/C=C/c2ccc(F)cc2)ccc1-c1cnco1 |
| 540 | > 1000 |  |  |  | COc1cc(NC(=O)c2cc(C)c(C)o2)ccc1-c1cnco1 |
| 75 | > 1000 |  |  |  | COc1cc(NC(=O)/C=C/c2c(C)cc(F)cc2C)ccc1-c1cnco1 |
| 630 | > 1000 |  |  |  | COc1cc(NC(=O)/C=C/c2ccc3ccccc3n2)ccc1-c1cnco1 |
| > 1000 | > 1000 |  |  |  | COc1cc(NC(=O)c2[nH]nc3ccccc23)ccc1-c1cnco1 |
| 210 | > 1000 |  |  |  | COc1cc(NC(=O)/C=C/c2cccnc2)ccc1-c1cnco1 |
| > 1000 | > 1000 |  |  |  | COc1cc(NC(=O)c2occc2C)ccc1-c1cnco1 |
| 110 | > 1000 |  |  |  | COc1ccccc1/C=C/C(=O)Nc1ccc(-c2cnco2)c(OC)c1 |
| 590 | > 1000 |  |  |  | COc1cc(NC(=O)/C=C/c2cccc(C)c2)ccc1-c1cnco1 |
| 170 | > 1000 |  |  |  | COc1cc(NC(=O)c2cc3ccccc3s2)ccc1-c1cnco1 |
| 330 | > 1000 |  |  |  | COc1cc(NC(=O)c2ccc3c(c2)OCO3)ccc1-c1cnco1 |
| 130 |  | 7700 |  |  | COc1cc(NC(=O)c2cc3ccccc3n2C)ccc1-c1cnco1 |
| 300 | > 1000 |  |  |  | COc1cc(NC(=O)/C=C/c2cccc(Cl)c2)ccc1-c1cnco1 |
| 260 | > 1000 |  |  |  | COc1cc(NC(=O)c2ccc(C)c(C)c2)ccc1-c1cnco1 |
| 970 | > 1000 |  |  |  | COc1cc(NC(=O)Cc2ccccc2)ccc1-c1cnco1 |
| 60 | > 1000 |  |  |  | COc1cc(NC(=O)/C=C/c2ccccc2Cl)ccc1-c1cnco1 |
| 200 | > 1000 |  |  |  | COc1cc(NC(=O)/C=C/c2cccc(F)c2)ccc1-c1cnco1 |
| 66 | > 1000 |  |  |  | COc1cc(NC(=O)/C=C/c2cccs2)ccc1-c1cnco1 |
|  | > 1000 |  |  |  | COc1cc(NC(=O)Nc2cccc(C)c2)ccc1-c1cnco1 |

| IC50 [1] [nM] | IC50 [2] [nM] | IC50 [3] [nM] | IC50 [4] [nM] | IC50 [5] [nM] | SMILES |
| --- | --- | --- | --- | --- | --- |
| 890 | > 1000 |  |  |  | COc1cc(NC(=O)c2cccn2C)ccc1-c1cnco1 |
| 110 |  | 8800 |  |  | COc1cc(NC(=O)c2ccc(C)s2)ccc1-c1cnco1 |
| 740 | > 1000 |  |  |  | COc1cc(NC(=O)/C=C/c2ccccc2F)ccc1-c1cnco1 |
| 110 | > 1000 |  | > 1000 |  | COc1cc(NC(=O)c2cc3ccccc3[nH]2)ccc1-c1cnco1 |
| 140 | > 1000 |  |  |  | COc1cc(NC(=O)c2cc3ccccn3c2)ccc1-c1cnco1 |
| 210 | > 1000 |  |  |  | COc1cc(NC(=O)/C=C/c2ccc(C)cc2)ccc1-c1cnco1 |
| 210 | > 1000 |  |  |  | COc1cc(NC(=O)c2cc3ccccc3o2)ccc1-c1cnco1 |
| 870 | > 1000 |  |  |  | COc1cc(NC(=O)c2ccc(-c3ccccn3)s2)ccc1-c1cnco1 |
| 810 | > 1000 |  |  |  | COc1cc(NC(=O)c2cccs2)ccc1-c1cnco1 |
| 130 | > 1000 |  |  |  | COc1cc(NC(=O)c2ccc(C(C)(C)C)o2)ccc1-c1cnco1 |
| > 3000 | > 1000 |  |  |  | COc1cc(NC(=O)c2c[nH]c3ccccc23)ccc1-c1cnco1 |
| 57 |  | 8700 |  |  | COc1cc(NC(=O)/C=C/c2ccncc2)ccc1-c1cnco1 |
| 2500 | > 1000 |  |  |  | COc1cc(NC(=O)c2ccco2)ccc1-c1cnco1 |
| 410 | > 1000 |  |  |  | COc1cc(NC(=O)/C=C/c2c[nH]c3ccccc23)ccc1-c1cnco1 |
| 960 | > 1000 |  |  |  | COc1ccccc1/C=C\C(=O)Nc1ccc(-c2cnco2)c(OC)c1 |
| 35 | > 1000 |  |  |  | COc1cc(NC(=O)/C=C/c2ccccc2C)ccc1-c1cnco1 |
| 73 | > 1000 |  |  |  | COc1cc(NC(=O)/C=C/c2ccccc2)ccc1-c1cnco1 |
|  | > 1000 |  |  | 630 | COc1cc(NC(=O)c2ccccc2)ccc1-c1cnco1 |
| 630 | > 1000 |  |  |  | COc1cc(NC(=O)c2ccc3[nH]ccc3c2)ccc1-c1cnco1 |

| SMILES | IC50 [1] [nM] | IC50 [2] [nM] | IC50 [3] [nM] | IC50 [4] [nM] | IC50 [5] [nM] |
| --- | --- | --- | --- | --- | --- |
| COc1cc(NC(=O)/C=C/c2ccco2)ccc1-c1cnco1 | 28 |  | 6600 |  |  |
